In ChEMBL document CHEMBL4689842, “EUbOPEN Chemogenomics Library wave 1” (2021):

Tested on: Fibroblast
Assay: Multiplex assay against human fibroblast
Type: toxicity, cell-based
Method in brief: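 Imaging took place on a CQ1 microscope at 37°C and 5% CO2 once compound had been added to live cells stained at seeding with Hoechst33342, BioTracker Green Microtubule Cytoskeleton Dye, MitoTracker Red and Annexin V Alexa Fluor 680. CellPathfinder machine-learning gating classed cells as Hoechst high-intensity objects or normal cells, classed normal cells as having healthy, pyknosed or fragmented nuclei, and classed pyknosed cells as mitotic or apoptotic. Tubulin, mitochondrial-mass and membrane-permeability phenotypes are per cents of the healthy-nucleus cells.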

[1] = 12 h, 1 µM, compound concentration 1 uM, replicate 1
[2] = 12 h, 1 µM, compound concentration 1 uM, replicate 2
[3] = 12 h, 10 µM, compound concentration 10 uM, replicate 1
[4] = 12 h, 10 µM, compound concentration 10 uM, replicate 2
[5] = 24 h, 1 µM, compound concentration 1 uM, replicate 1
[6] = 24 h, 1 µM, compound concentration 1 uM, replicate 2
[7] = 24 h, 10 µM, compound concentration 10 uM, replicate 1
[8] = 24 h, 10 µM, compound concentration 10 uM, replicate 2

SMILES: CN(C)C/C=C/C(=O)Nc1cc2c(Nc3ccc(F)c(Cl)c3)ncnc2cc1O[C@H]1CCOC1.O=C(O)/C=C\C(=O)O.O=C(O)/C=C\C(=O)O [AFATINIB DIMALEATE]
- Population Apoptotic (%) [1]: 66%
- Population Fragmented Nuclei (%) [1]: 30%
- Population Healthy Nuclei (%) [1]: 53%
- Population Hoechst High Intensity Objects (%) [1]: 13%
- Population Membrane Permeable-Phenotype (%) [1]: 13%
- Population Mitochondria Different-Phenotype (%) [1]: 3%
- Population Mitotic Cells (%) [1]: 33%
- Population Normal (%) [1]: 86%
- Population Pyknosed Nuclei (%) [1]: 16%
- Population Tubulin-Different-Phenotype (%) [1]: 10%
- Total Cell Count [1]: 234
- Population Apoptotic (%) [2]: 45%
- Population Fragmented Nuclei (%) [2]: 60%
- Population Healthy Nuclei (%) [2]: 21%
- Population Hoechst High Intensity Objects (%) [2]: 38%
- Population Membrane Permeable-Phenotype (%) [2]: 7%
- Population Mitochondria Different-Phenotype (%) [2]: 30%
- Population Mitotic Cells (%) [2]: 54%
- Population Normal (%) [2]: 61%
- Population Pyknosed Nuclei (%) [2]: 18%
- Population Tubulin-Different-Phenotype (%) [2]: 15%
- Total Cell Count [2]: 99
- Population Apoptotic (%) [3]: 58%
- Population Fragmented Nuclei (%) [3]: 27%
- Population Healthy Nuclei (%) [3]: 50%
- Population Hoechst High Intensity Objects (%) [3]: 24%
- Population Membrane Permeable-Phenotype (%) [3]: 18%
- Population Mitochondria Different-Phenotype (%) [3]: 12%
- Population Mitotic Cells (%) [3]: 41%
- Population Normal (%) [3]: 75%
- Population Pyknosed Nuclei (%) [3]: 22%
- Population Tubulin-Different-Phenotype (%) [3]: 68%
- Total Cell Count [3]: 247
- Population Apoptotic (%) [4]: 22%
- Population Fragmented Nuclei (%) [4]: 33%
- Population Healthy Nuclei (%) [4]: 52%
- Population Hoechst High Intensity Objects (%) [4]: 34%
- Population Membrane Permeable-Phenotype (%) [4]: 16%
- Population Mitochondria Different-Phenotype (%) [4]: 13%
- Population Mitotic Cells (%) [4]: 77%
- Population Normal (%) [4]: 65%
- Population Pyknosed Nuclei (%) [4]: 13%
- Population Tubulin-Different-Phenotype (%) [4]: 91%
- Total Cell Count [4]: 104
- Population Apoptotic (%) [5]: 72%
- Population Fragmented Nuclei (%) [5]: 35%
- Population Healthy Nuclei (%) [5]: 53%
- Population Hoechst High Intensity Objects (%) [5]: 18%
- Population Membrane Permeable-Phenotype (%) [5]: 5%
- Population Mitochondria Different-Phenotype (%) [5]: 7%
- Population Mitotic Cells (%) [5]: 27%
- Population Normal (%) [5]: 81%
- Population Pyknosed Nuclei (%) [5]: 10%
- Population Tubulin-Different-Phenotype (%) [5]: 13%
- Total Cell Count [5]: 247
- Population Apoptotic (%) [6]: 50%
- Population Fragmented Nuclei (%) [6]: 54%
- Population Healthy Nuclei (%) [6]: 28%
- Population Hoechst High Intensity Objects (%) [6]: 34%
- Population Membrane Permeable-Phenotype (%) [6]: 0%
- Population Mitochondria Different-Phenotype (%) [6]: 6%
- Population Mitotic Cells (%) [6]: 50%
- Population Normal (%) [6]: 65%
- Population Pyknosed Nuclei (%) [6]: 17%
- Population Tubulin-Different-Phenotype (%) [6]: 12%
- Total Cell Count [6]: 87
- Population Apoptotic (%) [7]: 57%
- Population Fragmented Nuclei (%) [7]: 29%
- Population Healthy Nuclei (%) [7]: 54%
- Population Hoechst High Intensity Objects (%) [7]: 38%
- Population Membrane Permeable-Phenotype (%) [7]: 19%
- Population Mitochondria Different-Phenotype (%) [7]: 21%
- Population Mitotic Cells (%) [7]: 42%
- Population Normal (%) [7]: 61%
- Population Pyknosed Nuclei (%) [7]: 15%
- Population Tubulin-Different-Phenotype (%) [7]: 61%
- Population Apoptotic (%) [8]: 66%
- Population Fragmented Nuclei (%) [8]: 49%
- Population Healthy Nuclei (%) [8]: 36%
- Population Hoechst High Intensity Objects (%) [8]: 35%
- Population Membrane Permeable-Phenotype (%) [8]: 34%
- Population Mitochondria Different-Phenotype (%) [8]: 26%
- Population Mitotic Cells (%) [8]: 33%
- Population Normal (%) [8]: 64%
- Population Pyknosed Nuclei (%) [8]: 14%
- Population Tubulin-Different-Phenotype (%) [8]: 82%
- Total Cell Count [8]: 98

SMILES: CC(C)(C)c1cnc(CSc2cnc(NC(=O)C3CCNCC3)s2)o1 [BMS-387032]
- Population Apoptotic (%) [1]: 75%
- Population Fragmented Nuclei (%) [1]: 25%
- Population Healthy Nuclei (%) [1]: 56%
- Population Hoechst High Intensity Objects (%) [1]: 12%
- Population Membrane Permeable-Phenotype (%) [1]: 10%
- Population Mitochondria Different-Phenotype (%) [1]: 10%
- Population Mitotic Cells (%) [1]: 24%
- Population Normal (%) [1]: 87%
- Population Pyknosed Nuclei (%) [1]: 18%
- Population Tubulin-Different-Phenotype (%) [1]: 11%
- Total Cell Count [1]: 199
- Population Apoptotic (%) [2]: 50%
- Population Fragmented Nuclei (%) [2]: 58%
- Population Healthy Nuclei (%) [2]: 33%
- Population Hoechst High Intensity Objects (%) [2]: 37%
- Population Membrane Permeable-Phenotype (%) [2]: 5%
- Population Mitochondria Different-Phenotype (%) [2]: 5%
- Population Mitotic Cells (%) [2]: 50%
- Population Normal (%) [2]: 62%
- Population Pyknosed Nuclei (%) [2]: 7%
- Population Tubulin-Different-Phenotype (%) [2]: 0%
- Total Cell Count [2]: 82
- Population Apoptotic (%) [3]: 75%
- Population Fragmented Nuclei (%) [3]: 28%
- Population Healthy Nuclei (%) [3]: 54%
- Population Hoechst High Intensity Objects (%) [3]: 8%
- Population Membrane Permeable-Phenotype (%) [3]: 1%
- Population Mitochondria Different-Phenotype (%) [3]: 21%
- Population Mitotic Cells (%) [3]: 24%
- Population Normal (%) [3]: 91%
- Population Pyknosed Nuclei (%) [3]: 17%
- Population Tubulin-Different-Phenotype (%) [3]: 32%
- Total Cell Count [3]: 207
- Population Apoptotic (%) [4]: 54%
- Population Fragmented Nuclei (%) [4]: 58%
- Population Healthy Nuclei (%) [4]: 19%
- Population Hoechst High Intensity Objects (%) [4]: 26%
- Population Membrane Permeable-Phenotype (%) [4]: 0%
- Population Mitochondria Different-Phenotype (%) [4]: 50%
- Population Mitotic Cells (%) [4]: 45%
- Population Normal (%) [4]: 73%
- Population Pyknosed Nuclei (%) [4]: 21%
- Population Tubulin-Different-Phenotype (%) [4]: 40%
- Total Cell Count [4]: 69
- Population Apoptotic (%) [5]: 54%
- Population Fragmented Nuclei (%) [5]: 30%
- Population Healthy Nuclei (%) [5]: 47%
- Population Hoechst High Intensity Objects (%) [5]: 12%
- Population Membrane Permeable-Phenotype (%) [5]: 6%
- Population Mitochondria Different-Phenotype (%) [5]: 4%
- Population Mitotic Cells (%) [5]: 45%
- Population Normal (%) [5]: 87%
- Population Pyknosed Nuclei (%) [5]: 21%
- Population Tubulin-Different-Phenotype (%) [5]: 10%
- Total Cell Count [5]: 197
- Population Apoptotic (%) [6]: 62%
- Population Fragmented Nuclei (%) [6]: 51%
- Population Healthy Nuclei (%) [6]: 32%
- Population Hoechst High Intensity Objects (%) [6]: 35%
- Population Membrane Permeable-Phenotype (%) [6]: 5%
- Population Mitochondria Different-Phenotype (%) [6]: 5%
- Population Mitotic Cells (%) [6]: 37%
- Population Normal (%) [6]: 65%
- Population Pyknosed Nuclei (%) [6]: 15%
- Population Tubulin-Different-Phenotype (%) [6]: 5%
- Total Cell Count [6]: 80
- Population Apoptotic (%) [7]: 65%
- Population Fragmented Nuclei (%) [7]: 34%
- Population Healthy Nuclei (%) [7]: 48%
- Population Hoechst High Intensity Objects (%) [7]: 8%
- Population Membrane Permeable-Phenotype (%) [7]: 4%
- Population Mitochondria Different-Phenotype (%) [7]: 29%
- Population Mitotic Cells (%) [7]: 34%
- Population Normal (%) [7]: 91%
- Population Pyknosed Nuclei (%) [7]: 17%
- Population Tubulin-Different-Phenotype (%) [7]: 54%
- Total Cell Count [7]: 196
- Population Apoptotic (%) [8]: 62%
- Population Fragmented Nuclei (%) [8]: 44%
- Population Healthy Nuclei (%) [8]: 18%
- Population Hoechst High Intensity Objects (%) [8]: 31%
- Population Membrane Permeable-Phenotype (%) [8]: 0%
- Population Mitochondria Different-Phenotype (%) [8]: 62%
- Population Mitotic Cells (%) [8]: 37%
- Population Normal (%) [8]: 68%
- Population Pyknosed Nuclei (%) [8]: 37%
- Population Tubulin-Different-Phenotype (%) [8]: 50%
- Total Cell Count [8]: 63
